Assays:
[1] = Plasma concentration in CE-2 chow diet-fed golden Syrian hamster at 100 mg/kg, po after 0.5 hrs by HPLC-LC-MS/MS method; format: ADME, organism-based, Mesocricetus auratus
Method in brief: (§1)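 Hamsters on chow diet received a single oral dose of 100 mg/kg. Heparin plasma was drawn from a forearm vein at 0.5, 1, 2, 3, 4, 6, 8, 10 and 24 h after dosing. Concentrations of parent drug and its carboxylic acid metabolite were measured in plasma.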

[2] = Plasma concentration in CE-2 chow diet-fed golden Syrian hamster at 100 mg/kg, po after 1 hr by HPLC-LC-MS/MS method; format: ADME, organism-based, Mesocricetus auratus; method in brief: as §1
[3] = Plasma concentration in CE-2 chow diet-fed golden Syrian hamster at 100 mg/kg, po after 3 hrs by HPLC-LC-MS/MS method; format: ADME, organism-based, Mesocricetus auratus; method in brief: as §1
[4] = Plasma concentration in CE-2 chow diet-fed golden Syrian hamster at 100 mg/kg, po after 6 hrs by HPLC-LC-MS/MS method; format: ADME, organism-based, Mesocricetus auratus; method in brief: as §1
[5] = Plasma concentration in CE-2 chow diet-fed golden Syrian hamster at 100 mg/kg, po after 10 hrs by HPLC-LC-MS/MS method; format: ADME, organism-based, Mesocricetus auratus; method in brief: as §1
[6] = Plasma concentration in CE-2 chow diet-fed golden Syrian hamster at 100 mg/kg, po after 24 hrs by HPLC-LC-MS/MS method; format: ADME, organism-based, Mesocricetus auratus; method in brief: as §1
[7] = Plasma concentration in CE-2 chow diet-fed golden Syrian hamster assessed as 4-(4-(1,1,1,3,3,3-Hexafluoro-2-hydroxypropan-2-yl)-2,6-di-n-propylphenoxy)-butanoic acid level at 100 mg/kg, po after 0.5 hrs by HPLC-LC-MS/MS method; format: ADME, organism-based, Mesocricetus auratus; conditions: in vivo; method in brief: as §1
[8] = Plasma concentration in CE-2 chow diet-fed golden Syrian hamster assessed as 4-(4-(1,1,1,3,3,3-Hexafluoro-2-hydroxypropan-2-yl)-2,6-di-n-propylphenoxy)-butanoic acid level at 100 mg/kg, po after 1 hr by HPLC-LC-MS/MS method; format: ADME, organism-based, Mesocricetus auratus; conditions: in vivo; method in brief: as §1
[9] = Plasma concentration in CE-2 chow diet-fed golden Syrian hamster assessed as 4-(4-(1,1,1,3,3,3-Hexafluoro-2-hydroxypropan-2-yl)-2,6-di-n-propylphenoxy)-butanoic acid level at 100 mg/kg, po after 2 hrs by HPLC-LC-MS/MS method; format: ADME, organism-based, Mesocricetus auratus; conditions: in vivo; method in brief: as §1
[10] = Plasma concentration in CE-2 chow diet-fed golden Syrian hamster assessed as 4-(4-(1,1,1,3,3,3-Hexafluoro-2-hydroxypropan-2-yl)-2,6-di-n-propylphenoxy)-butanoic acid level at 100 mg/kg, po after 4 hrs by HPLC-LC-MS/MS method; format: ADME, organism-based, Mesocricetus auratus; conditions: in vivo; method in brief: as §1
[11] = Plasma concentration in CE-2 chow diet-fed golden Syrian hamster assessed as 4-(4-(1,1,1,3,3,3-Hexafluoro-2-hydroxypropan-2-yl)-2,6-di-n-propylphenoxy)-butanoic acid level at 100 mg/kg, po after 6 hrs by HPLC-LC-MS/MS method; format: ADME, organism-based, Mesocricetus auratus; conditions: in vivo; method in brief: as §1
[12] = Plasma concentration in CE-2 chow diet-fed golden Syrian hamster assessed as 4-(4-(1,1,1,3,3,3-Hexafluoro-2-hydroxypropan-2-yl)-2,6-di-n-propylphenoxy)-butanoic acid level at 100 mg/kg, po after 8 hrs by HPLC-LC-MS/MS method; format: ADME, organism-based, Mesocricetus auratus; conditions: in vivo; method in brief: as §1
[13] = Plasma concentration in CE-2 chow diet-fed golden Syrian hamster assessed as 4-(4-(1,1,1,3,3,3-Hexafluoro-2-hydroxypropan-2-yl)-2,6-di-n-propylphenoxy)-butanoic acid level at 100 mg/kg, po after 10 hrs by HPLC-LC-MS/MS method; format: ADME, organism-based, Mesocricetus auratus; conditions: in vivo; method in brief: as §1
[14] = Plasma concentration in CE-2 chow diet-fed golden Syrian hamster assessed as 4-(4-(1,1,1,3,3,3-Hexafluoro-2-hydroxypropan-2-yl)-2,6-di-n-propylphenoxy)-butanoic acid level at 100 mg/kg, po after 24 hrs by HPLC-LC-MS/MS method; format: ADME, organism-based, Mesocricetus auratus; conditions: in vivo; method in brief: as §1
[15] = Cmax in CE-2 chow diet-fed golden Syrian hamster at 100 mg/kg, po after 6 hrs by HPLC-LC-MS/MS method; format: ADME, organism-based, Mesocricetus auratus; parameters: dose 100 mg/kg, route oral; conditions: in vivo; method in brief: as §1
Hamster [16] = experiment: Increase in ABCA1 gene expression in Bio F1B hamster intestine at 10 to 100 mg/kg, po; format: functional, organism-based; conditions: Cricetinae
Hamster [17] = experiment: Increase in ABCA1 gene expression in Bio F1B hamster intestine at 10 mg/kg, po; format: functional, Cricetinae
Hamster [18] = experiment: Increase in ABCA1 gene expression in Bio F1B hamster peripheral blood at 10 mg/kg, po; format: functional, Cricetinae
Hamster [19] = experiment: Increase in ABCA1 gene expression in Bio F1B hamster peripheral blood at 30 mg/kg, po; format: functional, Cricetinae
Method in brief: (§2)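 Bio F1B hamsters were fed a high-fat, high-cholesterol diet and dosed orally. Gene expression was measured in intestine (ABCA1, ABCG5, ABCG8) and in peripheral blood (ABCA1).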

Hamster [20] = experiment: Increase in ABCA1 gene expression in Bio F1B hamster peripheral blood at 100 mg/kg, po; format: functional, Cricetinae; method in brief: as §2
Hamster [21] = experiment: Increase in ABCG5 gene expression in Bio F1B hamster intestine at 10 mg/kg, po; format: functional, Cricetinae
Hamster [22] = experiment: Increase in ABCG5 gene expression in Bio F1B hamster intestine at 30 mg/kg, po; format: functional, Cricetinae; method in brief: as §2
Hamster [23] = experiment: Increase in ABCG5 gene expression in Bio F1B hamster intestine at 100 mg/kg, po; format: functional, Cricetinae; method in brief: as §2
Hamster [24] = experiment: Increase in ABCG8 gene expression in Bio F1B hamster intestine at 10 mg/kg, po; format: functional, Cricetinae
Hamster [25] = experiment: Increase in ABCG8 gene expression in Bio F1B hamster intestine at 30 mg/kg, po; format: functional, Cricetinae; method in brief: as §2
Hamster [26] = experiment: Hypolipidemic effect in Bio F1B hamster fed with high fat and cholesterol diet assessed as total cholesterol level at 10 mg/kg, po relative to control; format: functional, Cricetinae
Hamster [27] = experiment: Hypolipidemic effect in Bio F1B hamster fed with high fat and cholesterol diet assessed as total cholesterol level at 30 mg/kg, po relative to control; format: functional, Cricetinae
Hamster [28] = experiment: Hypolipidemic effect in Bio F1B hamster fed with high fat and cholesterol diet assessed as HDL-cholesterol level at 10 mg/kg, po relative to control; format: functional, Cricetinae
Hamster [29] = experiment: Hypolipidemic effect in Bio F1B hamster fed with high fat and cholesterol diet assessed as HDL-cholesterol level at 30 mg/kg, po relative to control; format: functional, Cricetinae
Hamster [30] = experiment: Hypolipidemic effect in Bio F1B hamster fed with high fat and cholesterol diet assessed as HDL-cholesterol level at 100 mg/kg, po relative to control; format: functional, Cricetinae
Hamster [31] = experiment: Hypolipidemic effect in Bio F1B hamster fed with high fat and cholesterol diet assessed as LDL-cholesterol level at 10 mg/kg, po relative to control; format: functional, Cricetinae
Hamster [32] = experiment: Hypolipidemic effect in Bio F1B hamster fed with high fat and cholesterol diet assessed as LDL-cholesterol level at 100 mg/kg, po relative to control; format: functional, Cricetinae
Hamster [33] = experiment: Effect in lipid profiles in Bio F1B hamster fed with high fat and cholesterol diet assessed as triglyceride level at 10 mg/kg, po relative to control; format: organism-based; conditions: cricetinae, in vivo
Hamster [34] = experiment: Effect in lipid profiles in Bio F1B hamster fed with high fat and cholesterol diet assessed as triglyceride level at 30 mg/kg, po relative to control; format: organism-based; conditions: cricetinae, in vivo
Hamster [35] = experiment: Effect in lipid profiles in Bio F1B hamster fed with high fat and cholesterol diet assessed as triglyceride level at 100 mg/kg, po relative to control; format: organism-based; conditions: cricetinae, in vivo

Which concentration at 0.5 h [1] does the source give for `CCCc1cc(C(O)(C(F)(F)F)C(F)(F)F)cc(CCC)c1OCCCCN1C(=O)NC(C)(c2ccc(OC(C)C)cc2)C1=O` (stereo not given) here?
Its concentration at 0.5 h is 310 nM.

What about the concentration at 1 h [2] of the same compound?
Its concentration at 1 h is 490 nM.

And the concentration at 3 h [3]?
The concentration at 3 h was 290 nM.

What about the concentration at 6 h [4] of the same compound?
The concentration at 6 h was 630 nM.

What about the concentration at 10 h [5] of the same compound?
The concentration at 10 h was 110 nM.

What about the concentration at 24 h [6] of the same compound?
Its concentration at 24 h is 100 nM.

What about the Cp [7] of the same compound?
The Cp was 52 ng/mL.

What about the Cp [8] of the same compound?
Its Cp is 202 ng/mL.

What about the Cp [9] of the same compound?
The Cp was 375 ng/mL.

And the Cp [10]?
The Cp was 529 ng/mL.

And the Cp [11]?
The Cp was 641 ng/mL.

And the Cp [12]?
Its Cp is 979 ng/mL.

What about the Cp [13] of the same compound?
Its Cp is 560 ng/mL.

What about the Cp [14] of the same compound?
The Cp was 528 ng/mL.

And the Cmax [15]?
Its Cmax is 600 nM.

And the Activity (Hamster [16])?
The Activity was “Dose-dependent effect”.

And the “fold change (FC)” value (Hamster [17])?
Its value is 2.1.

What about the “fold change (FC)” value (Hamster [18]) of the same compound?
The value was 1.

What about the “fold change (FC)” value (Hamster [19]) of the same compound?
The value was 0.8.

And the “fold change (FC)” value (Hamster [20])?
The value was 1.

What about the “fold change (FC)” value (Hamster [21]) of the same compound?
Its value is 1.2.

And the “fold change (FC)” value (Hamster [22])?
Its value is 1.5.

And the “fold change (FC)” value (Hamster [23])?
Its value is 1.3.

And the “fold change (FC)” value (Hamster [24])?
The value was 1.3.

And the “fold change (FC)” value (Hamster [25])?
Its value is 1.4.

And the Activity (Hamster [26])?
Its Activity is 87%.

What about the Activity (Hamster [27]) of the same compound?
The Activity was 96%.

And the Activity (Hamster [28])?
Its Activity is 98%.

What about the Activity (Hamster [29]) of the same compound?
The Activity was 92%.

And the Activity (Hamster [30])?
The Activity was 75%.

What about the Activity (Hamster [31]) of the same compound?
Its Activity is 94%.

And the Activity (Hamster [32])?
The Activity was 45%.

What about the Activity (Hamster [33]) of the same compound?
Its Activity is 97%.

And the Activity (Hamster [34])?
The Activity was 145%.

What about the Activity (Hamster [35]) of the same compound?
The Activity was 112%.
